What was measured:
Mouse [1] = assay: concentration in plasma after dosing; settings: dosed: 2,4-Dichlorophenoxyacetic acid, 1.0 mg/kg, oral, Male, B6C3F1
Mouse [2] = assay: concentration in plasma after dosing; settings: 10 min; dosed: 2-Hydroxy-4-methoxybenzophenone; 250 mg/kg; oral; Female; B6C3F1
Rat [3] = assay: concentration in plasma after dosing; settings: 0.25 h; dosed: 2-Hydroxy-4-methoxybenzophenone; 500 mg/kg; oral; Female; F344
Mouse [4] = assay: concentration in plasma after dosing; settings: 10 min; dosed: 2-Hydroxy-4-methoxybenzophenone; 50 mg/kg; iv; Male; B6C3F1
Mouse [5] = assay: concentration in plasma after dosing; settings: 10 min; dosed: 2-Hydroxy-4-methoxybenzophenone; 250 mg/kg; oral; Male; B6C3F1
Mouse [6] = assay: concentration in plasma after dosing; settings: 0.25 h; dosed: 2-Hydroxy-4-methoxybenzophenone; 250 mg/kg; oral; Male; B6C3F1
Rat [7] = assay: concentration in plasma after dosing; settings: dosed: 2-Hydroxy-4-methoxybenzophenone, 100 mg/kg, oral, Female, F344
Rat [8] = assay: concentration in plasma after dosing; settings: dosed: Methyleugenol, 37 mg/kg, iv, Female, F344
Rat [9] = assay: concentration in plasma after dosing; settings: dosed: Methyleugenol, 37 mg/kg, oral, Male, F344/N
Rat [10] = assay: concentration in plasma after dosing; settings: dosed: Methyleugenol, 37 mg/kg, iv, Male, F344
Rat [11] = assay: concentration in liver after dosing; settings: 3 h; dosed: Perfluorohexane-1-sulphonic acid – potassium salt; 16 mg/kg; oral; Female; Harlan Sprague Dawley
Rat [12] = assay: concentration in kidney after dosing; settings: 24 h; dosed: Perfluorohexane-1-sulphonic acid – potassium salt; 16 mg/kg; oral; Female; Harlan Sprague Dawley
Rat [13] = assay: concentration in brain after dosing; settings: 24 h; dosed: Perfluorohexane-1-sulphonic acid – potassium salt; 16 mg/kg; oral; Female; F344
Rat [14] = assay: concentration in liver after dosing; settings: 24 h; dosed: Perfluorohexane-1-sulphonic acid – potassium salt; 16 mg/kg; oral; Female; Harlan Sprague Dawley
Rat [15] = assay: concentration in kidney after dosing; settings: 24 h; dosed: Perfluorohexane-1-sulphonic acid – potassium salt; 16 mg/kg; oral; Female; F344
Rat [16] = assay: concentration in plasma after dosing; settings: 1 h; dosed: Perfluorohexane-1-sulphonic acid – potassium salt; 16 mg/kg; oral; Male; F344
Rat [17] = assay: concentration in plasma after dosing; settings: 0.5 h; dosed: Primidone; 130 mg/kg; oral; Female; F344
Rat [18] = assay: concentration in plasma after dosing; settings: dosed: Pyridine, 5 mg/kg, oral, Male, F344
Rat [19] = assay: concentration in plasma after dosing; settings: dosed: Pyridine, 5 mg/kg, oral, Male, F344; remark: listed apart in the source
Rat [20] = assay: concentration in plasma after dosing; settings: 3 h; dosed: alpha-Thujone; 50 mg/kg; oral; Male; Harlan Sprague Dawley
Rat [21] = assay: concentration in plasma after dosing; settings: 0.5 h; dosed: alpha-Thujone; 50 mg/kg; oral; Female; Harlan Sprague Dawley
Rat [22] = assay: concentration in brain after dosing; settings: 5 min; dosed: alpha-Thujone; 50 mg/kg; oral; Female; Harlan Sprague Dawley
Rat [23] = assay: concentration in brain after dosing; settings: 10 min; dosed: alpha-Thujone; 25 mg/kg; oral; Male; Harlan Sprague Dawley
Rat [24] = assay: concentration in plasma after dosing; settings: 3 h; dosed: alpha-Thujone; 25 mg/kg; oral; Female; Harlan Sprague Dawley
Rat [25] = assay: concentration in brain after dosing; settings: 0.5 h; dosed: alpha-Thujone; 25 mg/kg; oral; Male; Harlan Sprague Dawley
Rat [26] = assay: concentration in plasma after dosing; settings: 5 min; dosed: alpha-Thujone; 25 mg/kg; oral; Male; Harlan Sprague Dawley
Rat [27] = assay: concentration in plasma after dosing; settings: 5 min; dosed: alpha-Thujone; 25 mg/kg; oral; Male; Harlan Sprague Dawley; remark: listed apart in the source
Rat [28] = assay: concentration in plasma after dosing; settings: 0.5 h; dosed: alpha-Thujone; 25 mg/kg; oral; Female; Harlan Sprague Dawley
rat [29] = assay: concentration in blood after dosing; negative times count back from the end of exposure; settings: dosed: trichloroethylene, 50 ppm, inhalation, duration: 4 hr, male, Sprague Dawley
human = assay: concentration in blood after dosing; negative times count back from the end of exposure; settings: dosed: trichloroethylene, 100 ppm, inhalation, duration: 6 hr, female
In short: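 Concentration-versus-time or amount-versus-time points were compiled from published in vivo toxicokinetic studies and from two structured collections. The studies were found by PubMed searching, classifier screening and manual review. Points were mostly digitised from plot screenshots with WebPlotDigitizer, otherwise copied from tables, and kept in the reported units. Dose, route, subject details and medium were curated by hand from each paper, and sampling and analytical methods follow each source and were often unreported.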

O=C(O)COc1ccc(Cl)cc1Cl [2,4-Dichlorophenoxyacetic acid]
Mouse [1]
Settings | concentration in plasma [ng/mL]
0.25 h | 1400
0.5 h | 1920
2 h | 531
2.5 min | 1660
3 h | 476
4 h | 200
5 min | 3440
10 h | 734
10 min | 2340

O=C(c1ccccc1)c1ccc(O)cc1O [2,4-Dihydroxybenzophenone]
Settings | concentration in plasma [ng/mL]
Mouse [2] | 2990
Mouse [4] | 3210
Mouse [5] | 392
Mouse [6] | 1490
Rat [3] | 781

Rat [7]
Settings | concentration in plasma [ng/mL]
0.5 h | 195
5 h | 85.4

C=CCc1ccc(OC)c(OC)c1 [Methyleugenol]
Settings | concentration in plasma [ng/mL]
Rat [8], 0.25 h | 9760
Rat [8], 1.5 h | 576
Rat [9], 2 min | 8.3
Rat [9], 4 h | 11.2
Rat [10], 2 min | 59100
Rat [10], 6 h | 114

O=S(=O)([O-])C(F)(F)C(F)(F)C(F)(F)C(F)(F)C(F)(F)C(F)(F)F.[K+] [Perfluorohexane-1-sulphonic acid – potassium salt]
Settings | concentration in brain [ng/g] | concentration in kidney [ng/g] | concentration in liver [ng/g] | concentration in plasma [ng/mL]
Rat [11] | – | – | 54100 | –
Rat [12] | – | 24300 | – | –
Rat [13] | 1760 | – | – | –
Rat [14] | – | – | 25700 | –
Rat [15] | – | 28100 | – | –
Rat [16] | – | – | – | 55600

CCC1(c2ccccc2)C(=O)NCNC1=O [Primidone]
Settings | concentration in plasma [ng/mL]
Rat [17] | 24000

c1ccncc1 [Pyridine]
concentration in plasma [ng/mL]
Settings | 0.5 h | 4 h | 5 min | 6 h
Rat [18] | – | 2550 | 794 | –
Rat [19] | 3090 | – | – | 1000

CC(C)[C@]12CC(=O)[C@H](C)[C@H]1C2 [alpha-Thujone]
Settings | concentration in brain [ng/g] | concentration in plasma [ng/mL]
Rat [20] | – | 357
Rat [21] | – | 475
Rat [22] | 3080 | –
Rat [23] | 2000 | –
Rat [24] | – | 180
Rat [25] | 285 | –
Rat [26] | – | 570
Rat [27] | – | 104
Rat [28] | – | 305

OCC(Cl)(Cl)Cl [trichloroethanol (free)]
rat [29]
Settings | concentration in blood [ng/mL]
0.1894 h | 1660
0.429 h | 1600
0.9471 h | 1580
1.964 h | 1500
3.996 h | 1440
5.928 h | 1510
7.943 h | 1140
9.955 h | 1050
11.95 h | 1030
13.94 h | 1040
15.88 h | 449
17.91 h | 747

rat [29], during exposure
Settings | concentration in blood [ng/mL]
-180 s | 1690
-2.968 h | 427
-1.958 h | 1200
-1.022 h | 1260

OCC(Cl)(Cl)Cl [trichloroethanol]
human
Settings | concentration in blood [ng/mL]
0 h | 7540
18 h | 3770
24 h | 7410
42 h | 2960
48 h | 6640
66 h | 2540
72 h | 6900
90 h | 3410
96 h | 6090

Settings | concentration in blood [ng/mL]
human, -6 h, during exposure | 222

— EPA's CvTdb concentration-time database
